We go through 13 molecules from ChEMBL document CHEMBL1121883, “1-(Naphthylalkyl)-1H-imidazole derivatives, a new class of anticonvulsant agents” (J Med Chem, 1981).

Data set [1] relates to Mus musculus. Put plainly: Dose of compound causing a neurological deficit in 50% of mice after ip administration. Type of data set: functional. The procedure, abridged:
(§1)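 Traction test in male Hilltop ICR-derived mice (19-30 g, groups of 8-10) just before electroshock, 15 min after ip or 30 min after oral dosing. Mice placed on a 16-gauge, 65-cm copper wire 40 cm above the table; deficit scored as failure to stay on for 10 s. ND50 with 95% limits by Litchfield-Wilcoxon.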

Data set [2] concerns Mus musculus. Put plainly: Compound was evaluated for anticonvulsant activity by maximal electroshock assay(MES) in mice after ip administration. Type of data set: functional. The procedure, abridged:
(§2)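 Male Hilltop ICR-derived mice (19-30 g), groups of 8-10, dosed ip with compound or aqueous vehicle. After 15 min pretreatment, a transcorneal 60-Hz, 50 mA shock was given for 0.2 s. Just before the shock, each mouse was tested on a horizontal wire (10 s). Quantal data were analysed by Litchfield-Wilcoxon to give ED50 with 95% confidence limits.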

Data set [3] has as its system Mus musculus. Put plainly: Dose causing a neurological deficit in 50% of mice after ip administration. Type of data set: functional. The procedure, abridged:
as §1

The subject of data set [4] is Mus musculus. The data set can be described thus: Protective index is defined as ND50 (i.p.) divided by MES ED50(i.p.). The class given is functional. The gist of the method:
(§3)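 Ratio of ND50 from the wire traction test to MES ED50, both measured by the same route (ip or oral) in the same animals. Quantal dose-response data for each were evaluated by Litchfield-Wilcoxon.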

In data set [5] the test system is Mus musculus. The data set can be described thus: Anticonvulsant activity in mouse maximal electroshock assay following i.p. administration. As to conditions: ip. Type of data set: functional. The procedure, abridged:
as §2
Background: Protection in the maximal electroshock model is a classic sign of anticonvulsant action.

In data set [6] the test system is Mus musculus. Put plainly: Protective index defined as ND50 (p.o.) divided by MES ED50(op). Type of data set: functional. The procedure, abridged:
as §3

Data set [7] relates to Rattus norvegicus. The data set can be described thus: Dose of compound causing a neurological deficit in 50% of rat after ip administration; 31-78. Type of data set: functional. The procedure, abridged: (§4)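 Rats (Simonsen Sprague-Dawley-derived, 80-110 g, groups of 8-10) placed on a suspended 16-gauge, 65-cm copper wire just before electroshock. Deficit scored as inability to remain for 8 s. Pretreatment was 15 min ip or 30 min oral. Quantal data analysed by Litchfield-Wilcoxon to give ND50 with 95% limits.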

The test system of data set [8] is Mus musculus. The data set can be described thus: Compound was evaluated for anticonvulsant activity by maximal electroshock assay(MES) in mice after ip administration; 8-13. Type of data set: functional. The gist of the method:
as §2

The test system of data set [9] is Rattus norvegicus. The data set can be described thus: Compound was evaluated for anticonvulsant activity by maximal electroshock assay(MES) in rat after ip administration; […]. Type of data set: functional.
For data set [10], the system named is Rattus norvegicus. The data set can be described thus: Dose of compound causing a neurological deficit in 50% of rat after po administration. Type of data set: functional. The gist of the method: as §4
Data set [11] concerns Mus musculus. Put plainly: Dose of compound causing a neurological deficit in 50% of mice after ip administration; 35-49. Type of data set: functional. The procedure, abridged: as §1
Data set [12] deals with Rattus norvegicus. Put plainly: Compound was evaluated for anticonvulsant activity by maximal electroshock assay(MES) in rat after po administration; 7.3-20. The class given is functional. The gist of the method: (§5)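 Male Simonsen Sprague-Dawley-derived rats, 80-110 g, groups of 8-10, dosed with compound or aqueous vehicle; pretreatment 15 min after ip or 30 min after oral dosing. Transcorneal electroshock, 150 mA, 60 Hz, 0.2 s, given after the wire test. ED50 with 95% confidence limits from quantal data by Litchfield-Wilcoxon.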

Data set [13] has as its system Mus musculus. Put plainly: Compound was evaluated for anticonvulsant activity by maximal electroshock assay(MES) in mice after po administration; 23-40. The class given is functional. The gist of the method: (§6)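 Male Hilltop ICR-derived mice (19-30 g), groups of 8-10, given compound or aqueous vehicle orally. The transcorneal 60-Hz shock (50 mA, 0.2 s) followed a 30 min pretreatment and a wire-hang neurological check (10 s). ED50 and 95% confidence limits were obtained from quantal data by the Litchfield-Wilcoxon method.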

Data set [14] concerns Mus musculus. Put plainly: Dose of compound causing a neurological deficit in 50% of mice after po administration; 79-196. The class given is functional. The gist of the method: as §1
Data set [15] has as its system Mus musculus. The data set can be described thus: Dose causing a neurological deficit in 50% of mice following p.o. administration. Type of data set: functional. The procedure, abridged: as §1
Data set [16] in a line: (§7) Lethal dose was measured in mice after ip administration. The class given is toxicity, organism-based. As to conditions: mouse, in vivo. The procedure, abridged:
(§8)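 Male Simonsen ICR-derived mice (16-24 g), groups of three, given compound ip in increasing doses within a behavioral screen. Deaths counted on day 5, and LD50 estimated from 5-day survival. Quantal data analysed by the Litchfield-Wilcoxon method.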

In data set [17] the test system is Rattus norvegicus. The data set can be described thus: Dose of compound causing a neurological deficit in 50% of rat after po administration.
Data set [18] relates to Rattus norvegicus. The data set can be described thus: Compound was evaluated for anticonvulsant activity by maximal electroshock assay(MES) in rat after po administration.
In data set [19] the test system is Mus musculus. The data set can be described thus: Compound was evaluated for anticonvulsant activity by maximal electroshock assay(MES) in mice after po administration. Type of data set: functional. The gist of the method: as §6
The subject of data set [20] is Mus musculus. Put plainly: Dose of compound causing a neurological deficit in 50% of mice after ip administration; 66-92. Type of data set: functional. The gist of the method: as §1
Data set [21] concerns Mus musculus. The data set can be described thus: Compound was evaluated for anticonvulsant activity by maximal electroshock assay(MES) in mice after ip administration; 11-18. The class given is functional. The procedure, abridged:
as §2

Data set [22] relates to Rattus norvegicus. Put plainly: Compound was evaluated for anticonvulsant activity by maximal electroshock assay(MES) in rat after ip administration; 0.6-6.6. The class given is functional.
The test system of data set [23] is Mus musculus. The description is as §7. The class given is functional. The procedure, abridged: as §8
Data set [24] deals with Rattus norvegicus. The data set can be described thus: Compound was evaluated for anticonvulsant activity by maximal electroshock assay(MES) in rat after po administration; 13-39. The class given is functional. The procedure, abridged:
as §5

Data set [25] deals with Rattus norvegicus. The data set can be described thus: Dose of compound causing a neurological deficit in 50% of rat after ip administration. The class given is functional. The procedure, abridged: as §4
The test system of data set [26] is Mus musculus. The data set can be described thus: Compound was evaluated for anticonvulsant activity by maximal electroshock assay(MES) in mice after po administration; 37-60. Type of data set: functional. The procedure, abridged:
as §6

Data set [27] has as its system Mus musculus. The data set can be described thus: Dose of compound causing a neurological deficit in 50% of mice after ip administration; 32-90. The class given is functional. The gist of the method: as §1
Data set [28] has as its system Mus musculus. Put plainly: Compound was evaluated for anticonvulsant activity by maximal electroshock assay(MES) in mice after ip administration; 14-33. Type of data set: functional. The gist of the method:
as §2

In data set [29] the test system is Mus musculus. Put plainly: Dose of compound causing a neurological deficit in 50% of mice after ip administration; 57-91. The class given is functional. The procedure, abridged:
as §1

The subject of data set [30] is Mus musculus. Put plainly: Compound was evaluated for anticonvulsant activity by maximal electroshock assay(MES) in mice after ip administration; 18-48. Type of data set: functional. The gist of the method:
as §2

Data set [31] concerns Mus musculus. Put plainly: compound was evaluated for anticonvulsant activity by maximal electroshock assay(MES) in mice after po administration. Type of data set: functional. The gist of the method:
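Male Hilltop ICR-derived mice, 19-30 g, groups of 8-10, dosed orally with compound or aqueous vehicle. Transcorneal electroshock (50 mA, 60 Hz, 0.2 s) delivered 30 min after dosing, immediately after a wire-hang neurological test. ED50 with 95% confidence limits estimated from quantal data by Litchfield-Wilcoxon.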

In the case of `CS(=O)(=O)C(Cn1ccnc1)c1ccc2ccccc2c1.Cl` (configuration not stated), the ND50 with Mus musculus [1] is above 40 mg/kg. Also, the ED50 (commonly the dose that gives a 50% effect, or the effect in half of the subjects) in the data set on Mus musculus [2] is above 40 mg/kg.
Turning to `Cl.c1ccc2c(C3(Cn4ccnc4)SCCS3)cccc2c1`, the ND50 with Mus musculus [3] came to 57 mg/kg. The PI in the data set with Mus musculus [4] is reported as 2.2. This molecule gave an ED50 in the data set with Mus musculus [5] of 26 mg/kg.
Take `C[S+]([O-])C(Cn1ccnc1)c1ccc2ccccc2c1.Cl` (configuration not stated): in the data set on Mus musculus [1], the ND50 was above 40 mg/kg. Besides, in the data set with Mus musculus [2], the ED50 was above 40 mg/kg.
With `COC(Cn1ccnc1)c1ccc2ccccc2c1.Cl` (configuration not stated), the PI in the data set on Mus musculus [6] was determined as 3.9; with Mus musculus [4] it was 4.2. The ND50 with Rattus norvegicus [7] is 46 mg/kg; in the data set with Rattus norvegicus [10] it was above 100 mg/kg; in the data set on Mus musculus [11], 42 mg/kg; in the data set with Mus musculus [14], 110 mg/kg. For the same molecule, the ED50 was found to be 10 mg/kg in the data set on Mus musculus [8], 3.8 mg/kg with Rattus norvegicus [9], 13 mg/kg with Rattus norvegicus [12] and 28 mg/kg in the data set on Mus musculus [13].
With `Cl.c1ccc2cc(CCn3ccnc3)ccc2c1`, the results for the PI with Mus musculus [6] and with Mus musculus [4] were above 2.1 and 1.4, respectively. Besides, the ND50 with Mus musculus [3] was 31 mg/kg; with Mus musculus [15], above 100 mg/kg; with Rattus norvegicus [17], above 100 mg/kg. In addition, the figures for the ED50 in the data set with Mus musculus [5], in the data set on Rattus norvegicus [18] and in the data set on Mus musculus [19] were 22 mg/kg, 54 mg/kg and 47 mg/kg, respectively. The LD50 (as a rule, the dose expected to kill half of the subjects tested) in data set [16] was above 100 mg/kg.
For the molecule `Cl.O=C(Cn1ccnc1)c1ccc2ccccc2c1` [NAFIMIDONE HYDROCHLORIDE], the ND50 with Mus musculus [20] is 83 mg/kg; in the data set on Mus musculus [15], above 200 mg/kg; in the data set with Rattus norvegicus [10], above 100 mg/kg; in the data set on Rattus norvegicus [25] it was above 100 mg/kg. In the data set with Mus musculus [6], this molecule gave a PI above 4.2. Further, the ED50 in the data set on Mus musculus [21] is 15 mg/kg; in the data set with Rattus norvegicus [22] it was 1.7 mg/kg; with Rattus norvegicus [24], 26 mg/kg; in the data set with Mus musculus [26], 48 mg/kg. Also, in the data set on Mus musculus [23], the LD50 was above 100 mg/kg.
For `COc1c(C(=O)Cn2ccnc2)ccc2ccccc12.Cl`, the PI with Mus musculus [4] is reported as 2.2. In the data set on Mus musculus [27], the ND50 stood at 51 mg/kg. In the data set with Mus musculus [28], this molecule had an ED50 of 23 mg/kg.
As for `Cc1ccccc1OC(Cn1ccnc1)c1ccc2ccccc2c1.Cl` (configuration not stated), in the data set with Mus musculus [4], the PI is recorded as 2.1. The ND50 with Mus musculus [29] is 70 mg/kg. Also, in the data set with Mus musculus [30], the ED50 amounted to 33 mg/kg.
Molecule `CCSC(Cn1ccnc1)(SCC)c1ccc2ccccc2c1.Cl` had an ND50 with Mus musculus [3] of 78 mg/kg. This molecule also registered a PI in the data set with Mus musculus [4] of 2.2. For the same molecule, the LD50 in data set [16] is above 100 mg/kg.
For the molecule `OC(Cn1ccnc1)c1ccc2ccccc2c1` (configuration not stated), in data set [16], the LD50 was above 300 mg/kg.
Regarding `Cl.c1ccc(SC(Cn2ccnc2)(Sc2ccccc2)c2ccc3ccccc3c2)cc1`, in the data set with Mus musculus [3], the ND50 is above 60 mg/kg. The molecule further showed an ED50 in the data set with Mus musculus [5] above 60 mg/kg.
As to `CSC(Cn1ccnc1)(SC)c1ccc2ccccc2c1.Cl`, the ND50 in the data set with Mus musculus [3] was found to be 29 mg/kg. Also, in the data set on Mus musculus [4], the PI is 0.9. The same molecule returned an LD50 in data set [16] above 100 mg/kg.
For `Cl.c1ccc2cc(C3(Cn4ccnc4)SCCS3)ccc2c1`, the PI is 1.8 in the data set on Mus musculus [6] and 2.4 with Mus musculus [4]. In addition, the ND50 in the data set with Mus musculus [3] worked out at 64 mg/kg; in the data set with Mus musculus [15] it was 125 mg/kg. Also, the ED50 in the data set with Mus musculus [31] came out at 70 mg/kg. In data set [16], this molecule registered an LD50 above 30 mg/kg.
